Experimental data gathered from unrelated publications.
Compare with care: the assays were run in different laboratories. Converted amounts (≈) assume the structure as drawn.

Structure (SMILES) | organism | assay | test system | setting | quantity | result
O=C(NC(=S)Nc1nccs1)c1cccs1 | Leishmania tropica | parasite growth, resazurin |  | promastigote | IC50 | 1530 nM
N#Cc1c(-c2ccc(Cl)cc2Cl)c(C(N)=O)c(N)n(N)c1=O | Saccharomyces cerevisiae | microbial growth, well diffusion | ATCC9763 | 500 µg/mL | inhibition zone | 10 mm
COc1ccc(Cc2[nH]/c(=N/C(=O)C34CC5CC(CC(C5)C3)C4)n(C)c2-c2ccc(OC(=O)C3CC3)c(OC)c2)cc1 | Hepatitis B virus | viral replication, inhibitor | HePAD38 |  | IC50 | 49300 nM
O=C(NC(=S)Nc1cccc(O)c1)c1ccco1 | Leishmania tropica | parasite growth, resazurin |  | promastigote | IC50 | 680 nM
O=C(O)c1cn(C2CC2)c2cc(N3CCNCC3)c(F)cc2c1=O | Shigella sonnei | microbial growth | ATCC25931 |  | MIC | 0.88 µM (≈ 0.292 µg/mL)
CC(=O)N1CCN(c2ccc(OCC3COC(Cn4ccnc4)(c4ccc(Cl)cc4Cl)O3)cc2)CC1 (stereo not shown) | Saccharomyces cerevisiae | microbial growth, well diffusion | ATCC9763 | 500 µg/mL | inhibition zone | 20 mm
COc1ccc(Cc2[nH]/c(=N/C(=O)C34CC5CC(CC(C5)C3)C4)n(C)c2Cc2ccc(OC)c(OC)c2)cc1 | Hepatitis B virus | viral replication, inhibitor | HePAD38 |  | IC50 | 240 nM
Cc1c(C(N)=O)c(N)n(N)c(=O)c1C#N | Saccharomyces cerevisiae | microbial growth, well diffusion | ATCC9763 | 500 µg/mL | inhibition zone | 11 mm
O=C(NC(=S)Nc1ccccn1)c1cccs1 | Leishmania tropica | parasite growth, resazurin |  | promastigote | IC50 | 790 nM
COc1ccc(Cc2[nH]/c(=N/C(=O)C34CC5CC(CC(C5)C3)C4)n(C)c2-c2ccc(OC(=O)c3ccc(C(F)(F)F)cc3)c(OC)c2)cc1 | Hepatitis B virus | viral replication, inhibitor | HePAD38 |  | IC50 | 5220 nM
